pEC50, pIC50: −log10 of the molar value. In brackets after ≈: the same amount, converted by molar mass. One block for each molecule: values may come before it. Activity calls are given as the source filed them.
Tests used:
[1] = Drug metabolism in CD-1 mouse active microsomes assessed as metabolite formation at rate of biphasic kinetics by LC-MS/MS analysis; assay type: ADME, Microsome
[2] = Metabolic stability in CD-1 mouse inactive microsomes incubated for 1 hr by LC-MS/MS analysis; assay type: ADME, Microsome
[3] = biological target: T1, DNA topoisomerase 2-alpha (Homo sapiens, UniProt P11388); assay: Inhibition of human topoisomerase 2alpha mediated decatenation at 30 uM using kDNA as susbtrate preincubated for 20 mins followed by substrate and ATP addition and measured after 1 hr by ethidium bromide staining based gel electrophoresis method relative to control
T1 sequence (P11388 whole entry): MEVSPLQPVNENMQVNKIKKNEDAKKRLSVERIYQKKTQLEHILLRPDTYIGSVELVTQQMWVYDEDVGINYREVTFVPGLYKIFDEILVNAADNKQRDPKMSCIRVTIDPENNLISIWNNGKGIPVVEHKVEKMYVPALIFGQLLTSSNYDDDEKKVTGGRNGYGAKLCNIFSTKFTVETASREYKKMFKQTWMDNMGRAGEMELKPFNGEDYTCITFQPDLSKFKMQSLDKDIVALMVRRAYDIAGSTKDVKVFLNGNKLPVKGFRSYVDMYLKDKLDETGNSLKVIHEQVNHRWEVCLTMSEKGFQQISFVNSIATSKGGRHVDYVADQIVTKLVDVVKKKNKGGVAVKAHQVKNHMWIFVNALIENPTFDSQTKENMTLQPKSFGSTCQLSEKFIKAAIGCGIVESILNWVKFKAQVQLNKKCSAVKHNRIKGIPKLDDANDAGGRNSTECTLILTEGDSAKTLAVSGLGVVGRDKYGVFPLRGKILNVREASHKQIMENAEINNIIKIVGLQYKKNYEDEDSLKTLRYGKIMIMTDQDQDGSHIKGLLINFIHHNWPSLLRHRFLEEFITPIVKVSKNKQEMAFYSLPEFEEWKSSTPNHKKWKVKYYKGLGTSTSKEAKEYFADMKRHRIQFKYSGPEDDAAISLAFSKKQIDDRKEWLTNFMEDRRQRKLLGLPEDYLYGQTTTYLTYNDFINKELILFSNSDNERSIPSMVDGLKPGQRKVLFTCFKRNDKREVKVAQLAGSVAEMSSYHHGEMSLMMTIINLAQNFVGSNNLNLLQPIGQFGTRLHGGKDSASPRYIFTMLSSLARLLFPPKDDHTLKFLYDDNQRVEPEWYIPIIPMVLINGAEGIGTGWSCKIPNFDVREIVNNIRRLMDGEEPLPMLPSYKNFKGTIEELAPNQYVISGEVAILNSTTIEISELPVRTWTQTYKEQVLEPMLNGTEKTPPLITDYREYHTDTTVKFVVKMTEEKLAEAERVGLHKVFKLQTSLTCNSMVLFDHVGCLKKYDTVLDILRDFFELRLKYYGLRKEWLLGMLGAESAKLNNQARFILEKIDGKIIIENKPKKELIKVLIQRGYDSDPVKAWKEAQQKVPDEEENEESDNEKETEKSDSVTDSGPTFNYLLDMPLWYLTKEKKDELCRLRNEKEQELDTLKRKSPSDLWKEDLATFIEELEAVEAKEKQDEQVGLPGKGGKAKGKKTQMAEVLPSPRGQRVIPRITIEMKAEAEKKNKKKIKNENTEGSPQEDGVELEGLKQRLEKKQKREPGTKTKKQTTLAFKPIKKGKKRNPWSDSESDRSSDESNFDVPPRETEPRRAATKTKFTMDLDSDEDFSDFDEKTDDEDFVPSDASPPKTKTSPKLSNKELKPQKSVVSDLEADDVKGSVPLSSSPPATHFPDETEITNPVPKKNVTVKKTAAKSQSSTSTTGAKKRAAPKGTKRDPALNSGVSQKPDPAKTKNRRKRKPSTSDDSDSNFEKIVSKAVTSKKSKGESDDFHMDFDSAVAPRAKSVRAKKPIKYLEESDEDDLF
Summary of the method: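 Human TOP2A (3 U) preincubated 20 min at 37 °C with compound at 30 μM in 1.2% DMSO. Reaction started with 2 mM ATP and 35 ng kDNA and run 1 h at 37 °C. Products resolved on 0.8% agarose in TBE with 0.2 μg/mL ethidium bromide; decatenated bands compared with vehicle.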

[4] = Drug metabolism in CD-1 mouse active microsomes assessed as metabolite formation at rate of first-order kinetics by LC-MS/MS analysis; assay type: ADME, Microsome
[5] = biological target: T1, DNA topoisomerase 2-alpha; assay: Inhibition of topoisomerase 2alpha in human SW620 organoids transfected with EcadPro-RFP reporter assessed as reversion of epithelial-mesenchymal transition by measuring increase in E-cadherin expression at 10 uM after 72 hrs by Hoechst 33342 staining based mCherryRFP reporter gene assay
Summary of the method: (§1)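 SW620 cells stably carrying VimPro-GFP or EcadPro-mCherry (puromycin selected) grown as organoids and dosed 72 h. Stained with 16 μM Hoechst 33342 for 1 h and imaged as 15 z-layers, 26.5 μm apart. Nuclei segmented and GFP- or mCherry-positive cells counted above background thresholds. Percent positive cells normalised to DMSO.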

[6] = Aqueous solubility of compound in PBS at 1 mg after 18 hrs by UV based analysis; assay type: physicochemical
Summary of the method: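 Undissolved material removed by centrifugation at 5,000g for 45 min. UV absorption compared with a fully saturated 1-propanol solution; solubility derived by linear regression.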

SW-620 [7] = assay: Cytotoxicity against human SW620 organoids assessed as growth inhibition at 10 uM after 72 hrs by brightfield imaging of organoid volume
[8] = AUC(0 to t) in CD-1 mouse at 50 mg/kg, ip by LC-MS/MS analysis; assay type: ADME, organism-based; settings: in vivo
Summary of the method: (§2)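 Female CD-1 mice, single IP injection at 50 mg/kg in 100% DMSO. Sampling from 0.25 to 24 h, three mice per time point (21 per compound). Heparinised blood was spun to plasma, mixed 1:1 with acidified acetonitrile (0.1% formic acid or 0.1% TFA depending on compound), centrifuged, then measured by LC-MS/MS.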

[9] = Drug metabolism in CD-1 mouse active microsomes assessed as CYP450-mediated oxidative phase 1 metabolite formation measured within 30 mins by LC-MS/MS analysis; assay type: ADME; settings: 0.5 h
Mus musculus = assay: Apparent volume of drug distribution in CD-1 mouse at 50 mg/kg, ip by LC-MS/MS analysis; assay type: ADME, organism-based; settings: in vivo; summary of the method: as §2
[10] = Tmax in CD-1 mouse at 50 mg/kg, ip by LC-MS/MS analysis; assay type: ADME, organism-based; settings: in vivo; summary of the method: as §2
SW-620 [11] = assay: Cytotoxicity against human SW620 organoids assessed as cell death with loss of membrane integrity after 72 hrs by CellTox Green assay; assay type: functional, cell-based; settings: SW-620, 72 h
Summary of the method: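 SW620 tumor organoids exposed 72 h to inhibitor over 0–40 μM together with CellTox Green Express (0.5X). Whole-well mean fluorescence imaged (ex 488, em 500–550 nm). Normalised to lysis buffer as 0% viability and 0.4% DMSO as 100% viability.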

SW-620 [12] = assay: Anticlonogenic activity against human SW620 cells assessed as loss of cancer stem cell stemness by measuring inhibition of colony formation at 10 uM incubated for 24 hrs followed by replating and measured after 7 days by clonogenic assay; assay type: functional, cell-based
SW-620 [13] = assay: Antiinvasive activity in human SW620 organoids transduced with NucLight-Red virus assessed as inhibition of cell invasion at 10 uM incubated for 72 hrs and measured after 72 hrs by matrigel based fluorescence analysis; assay type: functional
Summary of the method: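 NucLight-Red-labelled SW620 organoids treated 72 h at 10 μM in 0.1% DMSO, then dissociated. 5,000 live cells per well seeded in 50% Matrigel in the upper chamber of a migration plate, 0.5% FBS above and 20% FBS below. Invading cells tracked by bottom-side fluorescence over days, six replicates per condition.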

[14] = Half life of terminal disposition phase in CD-1 mouse at 50 mg/kg, ip by LC-MS/MS analysis; assay type: ADME, organism-based; settings: in vivo, read-out: t1/2lambda (converted); summary of the method: as §2
[15] = Drug metabolism in CD-1 mouse active microsomes assessed as CYP450-mediated oxidative phase 1 metabolite formation by LC-MS/MS analysis
SW-620 [16] = assay: Induction of early stage cell death in human SW620 organoids transfected with EcadPro-RFP reporter assessed as loss of RFP reporter activity at 40 uM at after 72 hrs by Hoechst 33342 staining based mCherryRFP reporter gene assay; settings: sw-620, 72 h
[17] = biological target: T1, DNA topoisomerase 2-alpha; assay: Poison activity at topoisomerase 2alpha in human SW620 cells assessed as induction of DNA double stranded break by measuring gamma H2AX phosphorylation up to 40 uM after 6 hrs by Hoechst-33342 staining based immunofluorescence assay; assay type: cell-based
Summary of the method: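 SW620 monolayers, 20,000 cells per well, treated with compound for 6 or 24 h. Fixed in 4% paraformaldehyde, then permeabilised and blocked. Stained with γ-H2AX antibody overnight at 4 °C, FITC secondary antibody, and Hoechst 33342, then imaged at 20x.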

[18] = biological target: T1, DNA topoisomerase 2-alpha; assay: Inhibition of topoisomerase 2alpha dependent TCF transcription in human SW620 organoids transduced with TOPflash luminescent reporter after 72 hrs by luciferase based TOPFlash reporter gene assay
Summary of the method: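 SW620 cells stably carrying pCDH-TOPflash-luc grown as organoids: 5,000 cells per U-bottom well in phenol red-free RPMI with 5% FBS and 2% Matrigel, 72 h. Inhibitor then applied 72 h. One-Glo luciferase and CellTiter-Glo 3D added 1:1. Luciferase signal normalised to viability, then to DMSO controls.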

[19] = biological target: T1, DNA topoisomerase 2-alpha; assay: Inhibition of topoisomerase 2alpha in human SW620 organoids transfected with VimPro-GFP reporter assessed as reversion of epithelial-mesenchymal transition by measuring reduction in vimentin expression at 10 uM after 72 hrs by Hoechst 33342 staining based GFP reporter gene assay; summary of the method: as §1
[20] = Half life in CD-1 mouse microsomes measured up to 1 hr by LC-MS analysis; assay type: ADME, Microsome
Summary of the method: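 Female CD-1 mouse liver microsomes (0.5 mg/mL), substrate 1 μg/mL and 1.5 mM NADPH in 0.1 M phosphate buffer pH 7.4 at 37 °C. Samples taken from 0 to 60 min and quenched with an equal volume of acetonitrile. Parent compound remaining measured by LC-MS/MS without internal standard.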

SW-620 [21] = assay: Induction of apoptosis in human SW620 organoids assessed as increase in cleaved caspase 3/7 level at 40 uM after 72 hrs by caspase-glo 3/7 luminescence assay relative to control; assay type: functional
Summary of the method: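 SW620 cells, 2,000 per well in 384-well ultra-low attachment plates with 2% Matrigel, grown 72 h into organoids, then dosed 72 h. Caspase-Glo 3/7 reagent added 1:1 and shaken 30 min; luminescence read. Staurosporine served as positive control and 0.4% DMSO as negative control.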

[22] = biological target: T1, DNA topoisomerase 2-alpha; assay: Inhibition of topoisomerase 2alpha in human SW620 organoids transfected with VimPro-GFP reporter assessed as reversion of epithelial-mesenchymal transition by measuring reduction in vimentin expression up to 40 uM after 72 hrs by Hoechst 33342 staining based GFP reporter gene assay; summary of the method: as §1
[23] = biological target: T1, DNA topoisomerase 2-alpha; assay: Inhibition of topoisomerase 2alpha dependent TCF transcription in human SW620 organoids transduced with TOPflash luminescent reporter at 10 uM after 72 hrs by luciferase based TOPFlash reporter gene assay
[24] = biological target: T1, DNA topoisomerase 2-alpha; assay: Inhibition of topoisomerase 2alpha in human SW620 organoids transfected with EcadPro-RFP reporter assessed as reversion of epithelial-mesenchymal transition by measuring increase in E-cadherin expression up to 40 uM after 72 hrs by Hoechst 33342 staining based mCherryRFP reporter gene assay; summary of the method: as §1
[25] = Clearance in CD-1 mouse at 50 mg/kg, ip by LC-MS/MS analysis; assay type: ADME, organism-based; settings: in vivo; summary of the method: as §2
[26] = Cmax in CD-1 mouse at 50 mg/kg, ip by LC-MS/MS analysis; assay type: ADME, organism-based; set-up: dose 50 mg/kg, route intraperitoneal; settings: in vivo; summary of the method: as §2

Drug metabolism [1]: Metabolite_Detected
Stability [2]: Stable
inhibition [3]: 25%
Drug metabolism [4]: Metabolite_Notdetected
Compound: CC(=O)Nc1ccc2c(-c3ccccc3)ccnc2c1O

inhibition [5]: Active
solubility thermodynamic at 18 h [6]: 450 µg/mL (≈ 1440 µM)
AUC(0-t) [8]: 12500 ng·h/mL
Drug metabolism [9]: Metabolite_Detected
Vz (Mus musculus): 10.9 L/kg
Tmax [10]: 15 min
half-life [14]: 118 min
Drug metabolism [15]: Metabolite_Notdetected
Stability [2]: Stable
pIC50 [18]: 5.62
inhibition [19]: Active
t1/2 [20]: 6.72 min
inhibition [22]: Active
inhibition [3]: 99%
inhibition [23]: Active
inhibition [24]: Active
CL/F [25]: 64.5 mL/min/kg
Cmax [26]: 19000 ng/mL
Compound: CC(=O)Nc1ccc2c(-c3cc(F)ccc3O)ccnc2c1O
growth inhibition (GI) (SW-620 [7]): Active
pEC50 (SW-620 [11]): < 4.52
inhibition (SW-620 [12]): Active
inhibition (SW-620 [13]): Active
Activity (SW-620 [16]): Active
Activity [17]: Not Active
Activity (SW-620 [21]): Active

— ChEMBL document CHEMBL4321838, “Drug Design Targeting T-Cell Factor-Driven Epithelial-Mesenchymal Transition as a Therapeutic Strategy for Colorectal Cancer” (J Med Chem, 2019)
